# Measurements taken from ChEMBL document CHEMBL4138179, “Design, synthesis and cytotoxic activity of N-Modified oleanolic saponins bearing A glucosamine” (Eur J Med Chem, 2018).
# How the values were obtained:
# [1] = system: HL-60; test: Cytotoxicity against human HL60 cells assessed as cell growth inhibition after 48 hrs by MTT assay; format: functional, cell-based; details: HL-60, 48 h
# Method in brief: (§1)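 Cells from ATCC; HL-60 grown in IMDM, PC-3 in RPMI 1640, HT29 in DMEM, each with 10% FBS and penicillin/streptomycin, 37 °C, 5% CO2. Cells incubated without or with compound at the indicated concentrations and times. Mitochondrial MTT reduction read at 570 nm on a plate reader. IC50 given as mean ± SD of at least three independent experiments.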
# [2] = system: HT-29; test: Cytotoxicity against human HT-29 cells assessed as cell growth inhibition after 48 hrs by MTT assay; format: functional, cell-based; details: HT-29, 48 h; method in brief: as §1
# [3] = Drug uptake in human HL60 cell membrane at 15 uM for 15 hrs by DBCO-488-based fluorescence confocal microscopy; format: ADME, cell membranes; details: hl-60, 15 h
# Method in brief: (§2)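 HL-60 cells treated with azido-bearing compound (15 μM, 15 h); DMSO-diluted control. Cells fixed in 99% alcohol, permeabilized with 0.1% Triton X-100 in PBS for 15 min, then washed. Copper-free labeling with DBCO-488 (2 μM) plus 0.5 mg/mL BSA in PBS for 6 h. RedDot2 nuclear and CellBrite Blue membrane counterstains; imaged by confocal fluorescence microscopy.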
# [4] = system: PC-3; test: Cytotoxicity against human PC3 cells assessed as cell growth inhibition after 48 hrs by MTT assay; format: functional, cell-based; details: PC-3, 48 h; method in brief: as §1
# [5] = Drug uptake in human HL60 cells at 15 uM for 15 hrs by DBCO-488 probe based fluorescence confocal microscopy; format: ADME, cell-based; details: hl-60, 15 h; method in brief: as §2
# [6] = system: HL-60; test: Induction of mitochondrial membrane depolarization in human HL60 cells after 24 hrs by JC-1 staining based flow cytometry; format: functional, cell-based
# Method in brief: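 HL-60 cells exposed to a range of compound concentrations under the MTT culture conditions, untreated control included. After 1 day, cells stained with JC-1 (final 2 μM) at 37 °C for 30 min, then harvested. Flow cytometry gives the percentage loss of mitochondrial membrane potential.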
SMILES,IC50 [1],IC50 [2],Drug uptake [3],IC50 [4],Drug uptake [5],Activity [6]
CC1(C)CC[C@]2(C(=O)O)CC[C@]3(C)C(=CC[C@@H]4[C@@]5(C)CC[C@H](O[C@@H]6O[C@H](CO)[C@@H](O)[C@H](O)[C@H]6NC(=O)CN=[N+]=[N-])C(C)(C)[C@@H]5CC[C@]43C)[C@@H]2C1,9.13 µM,23.1 µM,Active,22.4 µM,,
"CC1(C)CC[C@]2(C(=O)O)CC[C@]3(C)C(=CC[C@H]4C3(C)CC[C@H]3C(C)(C)[C@@H](O[C@@H]5O[C@H](CO)[C@@H](O)[C@H](O)[C@H]5NC(=O)CCc5cn(-c6cc7ccc(O)cc7oc6=O)nn5)CC[C@@]34C)[C@@H]2C1 (single isomer, unassigned)",,,,,Active,
CCCCCCC(=O)N[C@H]1[C@H](O[C@H]2CC[C@]3(C)[C@H]4CC=C5[C@@H]6CC(C)(C)CC[C@]6(C(=O)O)CC[C@@]5(C)[C@]4(C)CC[C@H]3C2(C)C)O[C@H](CO)[C@@H](O)[C@@H]1O,2.85 µM,> 30 µM,,> 30 µM,,Dose-dependent effect
CCCCCCCCCCCCCCCCCC(=O)N[C@H]1[C@H](O[C@H]2CC[C@]3(C)[C@H]4CC=C5[C@@H]6CC(C)(C)CC[C@]6(C(=O)O)CC[C@@]5(C)[C@]4(C)CC[C@H]3C2(C)C)O[C@H](CO)[C@@H](O)[C@@H]1O,> 30 µM,> 30 µM,,> 30 µM,,
CCCCCCCCCOC(=O)N[C@H]1[C@H](O[C@H]2CC[C@]3(C)[C@H]4CC=C5[C@@H]6CC(C)(C)CC[C@]6(C(=O)O)CC[C@@]5(C)[C@]4(C)CC[C@H]3C2(C)C)O[C@H](CO)[C@@H](O)[C@@H]1O,1.23 µM,22 µM,,16.1 µM,,
C#CCCC(=O)N[C@H]1[C@H](O[C@H]2CC[C@]3(C)[C@H]4CC=C5[C@@H]6CC(C)(C)CC[C@]6(C(=O)O)CC[C@@]5(C)[C@]4(C)CC[C@H]3C2(C)C)O[C@H](CO)[C@@H](O)[C@@H]1O,10.6 µM,> 30 µM,Active,> 30 µM,,
CCCCCOC(=O)N[C@H]1[C@H](O[C@H]2CC[C@]3(C)[C@H]4CC=C5[C@@H]6CC(C)(C)CC[C@]6(C(=O)O)CC[C@@]5(C)[C@]4(C)CC[C@H]3C2(C)C)O[C@H](CO)[C@@H](O)[C@@H]1O,1.46 µM,> 30 µM,,> 30 µM,,
COC(=O)N[C@H]1[C@H](O[C@H]2CC[C@]3(C)[C@H]4CC=C5[C@@H]6CC(C)(C)CC[C@]6(C(=O)O)CC[C@@]5(C)[C@]4(C)CC[C@H]3C2(C)C)O[C@H](CO)[C@@H](O)[C@@H]1O,11.4 µM,> 30 µM,,> 30 µM,,
